Assay results reported in ChEMBL document CHEMBL3232996, “Synthesis and biological evaluation of novel (123)I-labeled 4-(4-iodophenyl)butanoyl-L-prolyl-(2S)-pyrrolidines for imaging prolyl oligopeptidase in vivo” (Eur J Med Chem, 2014).

Tests used:
Type in all cases: ADME, organism-based
[1] = Plasma protein binding in iv dosed C57Bl/6JRccHsd mouse measured at 20 mins post dose pretreated with 50 umol/kg, ip prolyl oligopeptidase inhibitor KYP-2047 10 mins before compound dosing by SPECT analysis; conditions: in vivo
Procedure, shortened: (§1)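 Male mice given 3.6 MBq tracer i.v. via lateral tail vein; blocking groups got POP inhibitor i.p. (50 µmol/kg, 10 mL/kg, 1% DMSO in 0.9% NaCl) 10 min before. Heparinized cardiac blood on ice, gamma-counted, spun 5 min at 2000 g; plasma counted, precipitated with 1.5 volumes acetonitrile, respun; cell-bound, protein-bound and free fractions expressed as % of blood activity; n = 3.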

Thyroid gland [2] = experiment: Biodistribution in C57Bl/6JRccHsd mouse thyroid at 2.86 +/- 1.26 MBq, iv measured at 160 mins by SPECT analysis; conditions: in vivo
Procedure, shortened: (§2)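 Organs excised at 5, 20, 40, 80 or 160 min and radioactivity gamma-counted as %ID/g (brain also as %ID). Blocking groups received KYP-2047 (50 µmol/kg, 10 mL/kg, 1% DMSO in 0.9% NaCl) i.p. 10 min before tracer. Mean ± SD, n = 2–4 per time point. Blocking compared by two-tailed Student's t test.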

Blood [3] = experiment: Biodistribution in C57Bl/6JRccHsd mouse blood at 2.86 +/- 1.26 MBq, iv measured at 20 mins post dose pretreated with 50 umol/kg, ip prolyl oligopeptidase inhibitor KYP-2047 10 mins before compound dosing by SPECT analysis; conditions: in vivo; procedure, shortened: as §2
[4] = Biodistribution in C57Bl/6JRccHsd mouse urine at 2.86 +/- 1.26 MBq, iv measured at 80 mins post dose pretreated with 50 umol/kg, ip prolyl oligopeptidase inhibitor KYP-2047 10 mins before compound dosing by SPECT analysis; conditions: in vivo; procedure, shortened: as §2
[5] = Fraction unbound in iv dosed C57Bl/6JRccHsd mouse plasma measured at 20 mins post dose pretreated with 50 umol/kg, ip prolyl oligopeptidase inhibitor KYP-2047 10 mins before compound dosing by SPECT analysis; procedure, shortened: as §1
[6] = Plasma protein binding in iv dosed C57Bl/6JRccHsd mouse measured at 40 mins; conditions: read-out: PPB (converted); procedure, shortened: as §1
[7] = Plasma protein binding in iv dosed C57Bl/6JRccHsd mouse measured at 80 mins; conditions: in vivo; procedure, shortened: as §1
[8] = Drug uptake in iv dosed C57Bl/6JRccHsd mouse blood cells measured at 160 mins; conditions: in vivo
Procedure, shortened: (§3)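 Mice got tracer i.v., some after i.p. KYP-2047 (50 µmol/kg) 10 min before. Cardiac blood was collected at 20, 40, 80 or 160 min and spun 5 min at 2000 g into cells and plasma. Plasma was precipitated with acetonitrile and pellet and supernatant were gamma-counted. Activity in cells, protein-bound and free plasma is given as % of total blood activity, n = 3.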

[9] = Drug uptake in iv dosed C57Bl/6JRccHsd mouse blood cells measured at 40 mins; conditions: in vivo; procedure, shortened: as §3
Blood [10] = experiment: Biodistribution in C57Bl/6JRccHsd mouse blood at 2.86 +/- 1.26 MBq, iv measured at 160 mins post dose pretreated with 50 umol/kg, ip prolyl oligopeptidase inhibitor KYP-2047 10 mins before compound dosing by SPECT analysis; conditions: in vivo; procedure, shortened: as §2
[11] = Drug uptake in iv dosed C57Bl/6JRccHsd mouse blood cells measured at 20 mins post dose pretreated with 50 umol/kg, ip prolyl oligopeptidase inhibitor KYP-2047 10 mins before compound dosing by SPECT analysis; conditions: in vivo; procedure, shortened: as §3
[12] = Plasma protein binding in iv dosed C57Bl/6JRccHsd mouse measured at 160 mins; conditions: in vivo; procedure, shortened: as §1
[13] = Drug uptake in iv dosed C57Bl/6JRccHsd mouse blood cells measured at 20 mins; conditions: in vivo; procedure, shortened: as §3
[14] = Biodistribution in brain of iv dosed C57BL/6JRccHsd mouse LPS-induced acute neuroinflammation model dosed 24 hrs after LPS challenge and measured at 80 mins post dose
Procedure, shortened: (§4)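 Male mice under isoflurane got a stereotaxic LPS injection (E. coli 055:B5) into the left striatum, with buprenorphine 0.1 mg/kg s.c. for post-operative pain. The right hemisphere served as intact control. Tracer was given i.v. 24 h later. Left and right hemisphere and whole-brain radioactivity were measured 80 min post injection as %ID/g or %ID, n = 3.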

Lung = experiment: Biodistribution in C57Bl/6JRccHsd mouse lung at 2.86 +/- 1.26 MBq, iv measured at 80 mins post dose pretreated with 50 umol/kg, ip prolyl oligopeptidase inhibitor KYP-2047 10 mins before compound dosing by SPECT analysis; conditions: in vivo; procedure, shortened: as §2
Brain = experiment: Biodistribution in C57Bl/6JRccHsd mouse brain at 2.86 +/- 1.26 MBq, iv measured at 5 mins by SPECT analysis; conditions: in vivo; procedure, shortened: as §2
Spleen [15] = experiment: Biodistribution in C57Bl/6JRccHsd mouse spleen at 2.86 +/- 1.26 MBq, iv measured at 80 mins post dose pretreated with 50 umol/kg, ip prolyl oligopeptidase inhibitor KYP-2047 10 mins before compound dosing by SPECT analysis; conditions: in vivo; procedure, shortened: as §2
Thyroid gland [16] = experiment: Biodistribution in C57Bl/6JRccHsd mouse thyroid at 2.86 +/- 1.26 MBq, iv measured at 5 mins by SPECT analysis; conditions: in vivo; procedure, shortened: as §2
[17] = Fraction unbound in iv dosed C57Bl/6JRccHsd mouse plasma measured at 160 mins post dose pretreated with 50 umol/kg, ip prolyl oligopeptidase inhibitor KYP-2047 10 mins before compound dosing by SPECT analysis; procedure, shortened: as §3
Spleen [18] = experiment: Biodistribution in C57Bl/6JRccHsd mouse spleen at 2.86 +/- 1.26 MBq, iv measured at 80 mins by SPECT analysis; conditions: in vivo; procedure, shortened: as §2
Blood [19] = experiment: Biodistribution in C57Bl/6JRccHsd mouse blood at 2.86 +/- 1.26 MBq, iv measured at 160 mins by SPECT analysis; conditions: in vivo; procedure, shortened: as §2
Liver = experiment: Biodistribution in C57Bl/6JRccHsd mouse liver at 2.86 +/- 1.26 MBq, iv measured at 80 mins post dose pretreated with 50 umol/kg, ip prolyl oligopeptidase inhibitor KYP-2047 10 mins before compound dosing by SPECT analysis; conditions: in vivo; procedure, shortened: as §2
[20] = Biodistribution in C57Bl/6JRccHsd mouse urine at 2.86 +/- 1.26 MBq, iv measured at 80 mins by SPECT analysis; conditions: in vivo; procedure, shortened: as §2
[21] = Plasma protein binding in iv dosed C57Bl/6JRccHsd mouse measured at 160 mins post dose pretreated with 50 umol/kg, ip prolyl oligopeptidase inhibitor KYP-2047 10 mins before compound dosing by SPECT analysis; conditions: in vivo; procedure, shortened: as §1
[22] = Biodistribution in right brain hemisphere of iv dosed C57BL/6JRccHsd mouse dosed 24 hrs after LPS challenge and measured at 80 mins post dose; conditions: read-out: Drug uptake; procedure, shortened: as §4
[23] = Drug uptake in iv dosed C57Bl/6JRccHsd mouse blood cells measured at 80 mins; conditions: in vivo; procedure, shortened: as §3

PPB [1]: 0%
Drug uptake (Thyroid gland [2]): 9.4 % ID/g
Drug uptake (Blood [3]): 10.9 % ID/g
Drug uptake [4]: 45.24 % ID/g
fraction unbound at 20 min [5]: 0.47
fraction unbound at 40 min [6]: 0.98
PPB [7]: 1%
Drug uptake [8]: 73%
Drug uptake [9]: 90%
Drug uptake (Blood [10]): 1 % ID/g
Drug uptake [11]: 53%
PPB [12]: 1%
Drug uptake [13]: 95%
tissue uptake at 80 min [14]: 0.6 %ID
Drug uptake (Lung): 1.54 % ID/g
Drug uptake (Brain): 0.43 %ID
Drug uptake (Spleen [15]): 0.92 % ID/g
Drug uptake (Thyroid gland [16]): 52 % ID/g
fraction unbound at 160 min [17]: 0.58
Drug uptake (Spleen [18]): 10.56 % ID/g
Drug uptake (Blood [19]): 2.1 % ID/g
Drug uptake (Liver): 5.05 % ID/g
Drug uptake [20]: 2.23 % ID/g
PPB [21]: 0%
tissue uptake at 80 min [22]: 1.09 %ID/g
Drug uptake [23]: 84%
SMILES: N#C[C@@H]1CCCN1C(=O)[C@@H]1CCCN1C(=O)CCCc1ccc([123I])cc1
